Results published in ChEMBL document CHEMBL1153436, “2-Pyridyl P1'-substituted symmetry-based human immunodeficiency virus protease inhibitors (A-792611 and A-790742) with potential for convenient dosing and reduced side effects” (J Med Chem, 2009).

Experiments:
Rattus norvegicus [1] = test: Toxicity in Gunn rat assessed as unconjugated-bilirubin level at 100 mg/kg coadministered with ritonavir measured on day 1; type: organism-based; design: dose 100 mg/kg; conditions: in vivo
How it was run: (§1)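 Gunn rats (n = 8-10 per arm) dosed orally with compound in 5% ethanol/95% propylene glycol with p-toluenesulfonic acid, together with 50 mg/kg RTV. Plasma was sampled 4 h after the first and second doses. Drug was measured by HPLC and bilirubin […]. Change in bilirubin (mg/dL) reported as mean with SD.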

Rattus norvegicus [2] = test: Toxicity in Gunn rat assessed as unconjugated-bilirubin level at 100 mg/kg coadministered with ritonavir measured on day 2; type: organism-based; design: dose 100 mg/kg; conditions: in vivo; how it was run: as §1
Serum [3] = test: Drug level in Gunn rat serum at 100 mg/kg coadministered with ritonavir measured on day 1; type: ADME, organism-based; design: dose 100 mg/kg; conditions: in vivo; how it was run: as §1
Serum [4] = test: Drug level in Gunn rat serum at 100 mg/kg coadministered with ritonavir measured on day 2; type: ADME, organism-based; design: dose 100 mg/kg; conditions: in vivo; how it was run: as §1
[5] = system: Human immunodeficiency virus 1; test: Antiviral activity against wild-type HIV1 pNL4-3 infected in human MT4 cells after 5 days by MTT assay; type: functional, organism-based; conditions: Human immunodeficiency virus 1, MT4, 120 h
[6] = system: Human immunodeficiency virus 1; test: Antiviral activity against wild-type HIV1 pNL4-3 infected in human MT4 cells after 5 days by MTT assay in presence of 50% human serum; type: functional, organism-based; conditions: Human immunodeficiency virus 1, MT4, 120 h
[7] = system: Human immunodeficiency virus 1; test: Antiviral activity against HIV1 bearing protease gene with A17 mutation infected in human MT4 cells after 5 days by MTT assay; type: functional, organism-based; conditions: Human immunodeficiency virus 1, MT4, 120 h
How it was run: (§2)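 HIV-1 A17 mutant clone carrying protease mutations L10F, V32I, M46I, I47V, Q58E and I84V, generated by in vitro serial passage under LPV/RTV. EC50 was determined in MT-4 cells. Wild-type reference strain was HIV-1 pNL4-3.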

[8] = system: Human immunodeficiency virus 1; test: Fold resistance, ratio of EC50 for HIV1 bearing protease gene with A17 mutation to EC50 for wild-type HIV1 pNL4-3; type: functional; how it was run: as §2
Rattus norvegicus [9] = test: Toxicity in po dosed Gunn rat assessed as hyperbilirubinemia; type: organism-based; conditions: in vivo; how it was run: as §1
[10] = AUC in dog at 5 mg/kg, po; type: ADME, organism-based, Canis lupus familiaris; design: dose 5 mg/kg, route oral; conditions: plasma
How it was run: (§3)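 Male and female beagle dogs (n = 3) given oral gavage doses formulated as 5 mg/mL solutions in 5% dextrose with 20% ethanol, 30% propylene glycol and methanesulfonic acid, alone or with RTV (2.5 or 5 mg/kg). Plasma was taken at 12 time points over 12 h, extracted with ethyl acetate/hexane and analysed by reversed-phase HPLC with internal standard. AUC in µg·h/mL; Cmax and C12h in µg/mL.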

[11] = AUC in dog at 2.5 mg/kg; type: ADME, organism-based, Canis lupus familiaris; design: dose 2.5 mg/kg; conditions: plasma; how it was run: as §3

SMILES	Activity (Rattus norvegicus [1]) [mg/dL]	Activity (Rattus norvegicus [2]) [mg/dL]	Drug uptake (Serum [3]) [µg/mL]	Drug uptake (Serum [4]) [µg/mL]	EC50 [5] [nM]	EC50 [6] [nM]	EC50 [7] [nM]	Ratio EC50 [8]	Activity (Rattus norvegicus [9])	AUC [10] [ng·h/mL]	AUC [11] [ng·h/mL]
COC(=O)N[C@H](C(=O)NN(Cc1ccc(-c2ccccn2)cc1)C[C@H](O)[C@H](Cc1ccccc1)NC(=O)[C@@H](N1CCN(Cc2cccc(C)n2)C1=O)C(C)(C)C)C(C)(C)C	0.536	0.685	8.87	8.88	2	30	17	9	Toxic		
CC(C)c1nc(CN(C)C(=O)N[C@H](C(=O)N[C@@H](Cc2ccccc2)C[C@H](O)[C@H](Cc2ccccc2)NC(=O)OCc2cncs2)C(C)C)cs1 [RITONAVIR]										8800	1560
